Test results from PubChem BioAssay AID624466 (The Scripps Research Institute Molecular Screening Center, 2012).
Several values for one entry are separate records, joined by “and”; a condition that tells them apart may be missing. Identical values can stand only once. Out of some 360,000 compounds screened, about 5,400 (1.5%) were called active. Only a selection was taken, and actives are over-represented in it overall. A number with no mark means an inactive call.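 The calls were made as follows: active = inhibition above a per-plate cutoff, the mean inhibition of test compounds on that plate plus 3 SD (cut at about 49% in these data); inactive = the rest.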

The compounds below were run against Trace amine-associated receptor 1 (Homo sapiens) (UniProt Q96RJ0) (assay: blockers of beta-PEA-driven TAAR1 calcium signal – Fluo-8 calcium fluorescence, CHO RD-HGA16 cells, primary screen (AID 624466;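 also: 0% = DMSO plus EC80 beta-PEA response and 100% = DMSO alone without agonist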)). Settings: CHO RD-HGA16 TAAR1, Fluo-8 calcium fluorescence, antagonist; at 3 µM; active compounds read high.
Trace amine-associated receptor 1 (Homo sapiens), sequence (Q96RJ0 whole entry, looked up): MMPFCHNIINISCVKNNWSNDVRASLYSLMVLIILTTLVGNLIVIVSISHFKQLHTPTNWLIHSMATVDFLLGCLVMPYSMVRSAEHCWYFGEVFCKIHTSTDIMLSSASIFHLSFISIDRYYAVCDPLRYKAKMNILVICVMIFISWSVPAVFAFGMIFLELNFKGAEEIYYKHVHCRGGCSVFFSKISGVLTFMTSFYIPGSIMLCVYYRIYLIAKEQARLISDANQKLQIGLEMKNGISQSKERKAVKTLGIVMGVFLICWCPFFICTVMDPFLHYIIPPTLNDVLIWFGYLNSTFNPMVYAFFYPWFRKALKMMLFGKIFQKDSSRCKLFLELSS
Procedure, shortened: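 Assay system: RD-HGA16 CHO cells with stable hTAAR1 and Gα16 / Reagent: EC80 β-phenethylamine stimulus / Doses: 3 µM, single point / Timing: dye loading 75 min at 37 °C, then 30 min room temperature / Measured by: Fluo-8 intracellular calcium dye fluorescence, real-time kinetic reads / Controls: vehicle wells and EC80 agonist wells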

Structure (SMILES)	inhibition
CC(Cc1ccccc1)NCCC(c1ccccc1)c1ccccc1 (stereo not given)	45.6%
COC(=O)C1=C(c2ccc(F)cc2OCc2ccccc2)C[C@@H]2CC[C@H]1N2C(=O)NCc1ccc2[nH]ccc2c1	29.6%
CC(Cc1ccccc1)NC=O (stereo not given)	74.1% (active)
COc1cc(C(c2c(O)c3ccccc3oc2=O)c2c(C)n(C)n(-c3ccccc3)c2=O)ccc1O (stereo not given)	3.68%
CSc1nc2ccc(C)cc2c(=O)n1-c1cccnc1	-37.6%
c1cc2c(cc1CCNC1CCCCCC1)OCO2	-6.33%
Clc1ccc([C@@H]2CC3CCC2N3)cn1 (stereo not given in full)	-10.7%
Cc1cc(-c2ccc(N)c(C)c2)ccc1N	6.17%
CN1CCC(OC(=O)c2cccc(F)c2)CC1	-5.85%
COC(=O)C1=C(c2ccc(-c3ccccc3)c(F)c2)C[C@@H]2CC[C@H]1N2C(=O)NCc1ccc(F)cc1	-7.93%
COC(=O)C1=C(c2ccc(Cl)c(C(F)(F)F)c2)C[C@@H]2CC[C@H]1N2C(=O)NC1CC1	36.7%
COc1ccccc1-n1c(O)c(C=NC2CC2)c(=O)[nH]c1=O	5.89%
Cc1cccc(NC(=O)OC2CN3CCC2CC3)c1 (stereo not given)	-7.58%
CC12CCC3C(CCC4CC(=O)CCC43C)C1CC(=NO)C2=O (stereo not given)	-3.38%
Cc1cc(N2CCNC[C@@H]2C)ccc1N1CC[C@H](O)C1	-25.4%
O=C1C2(Cl)C3(Cl)C4(Cl)C(Cl)(Cl)C5(Cl)C3(Cl)C1(Cl)C5(Cl)C24Cl (stereo not given)	64.1% (active)
Cc1ccc(Cn2nnnc2CN2CCC(n3nnc4ccccc43)CC2)cc1	-2.23%
CC(=O)Nc1ccc(C(=O)C(Cc2ccccc2)N(C)C)cc1 (stereo not given)	-13.4%
CCCCC(=O)N/N=C/c1c(O)n(CC)c(=S)n(CC)c1=O	63.8% (active)
COC1=CC=C2[C@H]3Cc4ccc(OC)c5c4[C@@]2(CCN3C)C1O5 (stereo not given in full)	-0.15%

Structure (SMILES)	inhibition
CCCCC(=O)N/N=C/c1c(O)n(CCC2=CCCCC2)c(=O)[nH]c1=O	-20.4%
CC(C)c1ccc(O)c(CN2CCN(c3ccccc3)CC2)c1	-1.33%
O=c1[nH]c2ccccc2n1C1CCN(C(c2ccccc2)c2nnnn2Cc2ccccc2)CC1 (stereo not given)	52.2% (active)
Cn1c(O)c(C=NCCCC(=O)O)c(=O)n(C)c1=O	-5.57%
COC(=O)N1C(c2ccccc2)C1c1ccccc1 (stereo not given)	2.76%
COc1ccc(-n2nnnc2C(c2cccc3ccccc23)N2CCC(n3c(=O)[nH]c4ccccc43)CC2)cc1 (stereo not given)	40.3%
CCN(CC)C(=O)Oc1ccc(NC(=O)N2CCOCC2)cc1	-5.87%
COc1ccc(CN2CCN(c3ccccc3F)CC2)c(OC)c1	-21.7%
CCCCCn1c(=O)c(C(=O)NCc2ccccn2)c(O)c2ccccc21	9.96%
COC(=O)C1=C(c2ccc(OCc3ccccc3)cc2)C[C@@H]2CC[C@H]1N2C(=O)NCc1cccc(F)c1	-9.38%
O=C1NCN(c2ccccc2)C12CCN(C(c1cccs1)c1nnnn1C1CCCCC1)CC2 (stereo not given)	8.02%
CC(C)(C)c1ccc(OC(=O)N2CCCCC2)cc1	21.5%
COC(=O)C1=C(c2cccc(OCc3ccccc3)c2)C[C@@H]2CC[C@H]1N2C(=O)NCc1ccc(Br)cc1	-0.83%
COC(=O)C1=C(c2ccc(F)cc2OCc2ccccc2)C[C@@H]2CC[C@H]1N2C(=O)NCc1ccc(C(C)(C)C)cc1	12.1%
Oc1ccc2c3c1OC1[C@H](O)CC[C@@]4(O)[C@@H](C2)N(CC2CC2)CC[C@]314 (stereo not given in full)	-34.9% and -15.5%
COC(=O)C1=C(c2ccc(OCc3ccccc3)cc2)C[C@@H]2CC[C@H]1N2C(=O)NCc1ccc(Cl)cc1	-21.6%
COc1ccc2c(c1)[C@@]13CCCCC1[C@@H](C2)NCC3 (stereo not given in full)	2.15%
O=S(=O)(c1ccccc1)N1CCC2CCNC2C1 (stereo not given)	-13.7%
CC[N+]1(C)CCCC(OC(=O)C(O)(c2ccccc2)c2ccccc2)C1 (stereo not given)	-0.72%
OC(CNC1CCCCC1)c1ccccc1 (stereo not given)	-11.8%

Structure (SMILES)	inhibition
CS(=O)(=O)N1CCC2CCNC2C1 (stereo not given)	-17.4%
Brc1ccc2c(c1)CNCc1cnnn1-2	-22.5%
COC(=O)C1=C(c2ccc(F)cc2OCc2ccccc2)C[C@@H]2CC[C@H]1N2C(=O)NCc1ccc(Cl)cc1	52.3% (active)
O=C1NC(=O)C(C/C=C/c2ccccc2)C(=O)N1	9.88%
CCOC(=O)C1SC2(C(F)(F)C(F)F)CC1(O)c1c(c(OC)c3occc3c1OC)O2 (stereo not given)	65.5% (active)
CSCCC(c1nnnn1C(C)(C)C)N1CCC(n2c(=O)[nH]c3ccccc32)CC1 (stereo not given)	52.1% (active)
CCC(=NCCc1ccccc1)c1c(O)n(C2CCCCC2)c(=O)[nH]c1=O	60.3% (active)
c1ccc(CCNC2CCCCCC2)cc1	85.7% (active)
CC(=O)c1c(O)n(C2CCCCCC2)c(=O)[nH]c1=O	-7.9%
COC(=O)C1=C(c2ccc(F)cc2OCc2ccccc2)C[C@@H]2CC[C@H]1N2C(=O)NCc1ccc(OC)c(OC)c1	60.1% (active)
COc1cc(OC)cc(C(=O)NCCN2CCC3(CC2)C(=O)NCN3c2ccccc2)c1	-2.28%
O=c1[nH]c2ccccc2n1C1CCN(C(c2ccnc3ccccc23)c2nnnn2Cc2ccccc2)CC1 (stereo not given)	54.6% (active)
CN(C)/C=C(\C=[N+](C)C)c1[nH]ncc1[N+](=O)[O-]	-2.16%
c1ccc(CCN2CCC3(CC2)OCCO3)cc1	-16.1%
CCC(C)NC1(c2ccccc2)CCCCC1 (stereo not given)	-0.42%
CCN(CC)C(=O)[C@@H]1C=C2c3cccc4[nH]c(Br)c(c34)C[C@H]2N(C)C1	-12.3%
CCCCCCN=C(CC)c1c(O)n(CCCC)c(=O)[nH]c1=O	4.8%
O=c1[nH]c(=O)n(CCc2ccc(F)cc2)c(O)c1/C=N/N1CCCCC1	-33.7%
COC(=O)C1=C(c2ccccc2OCc2ccccc2)C[C@@H]2CC[C@H]1N2C(=O)NCc1ccc(OC)cc1	56.6% (active)
O=c1[nH]c(=O)n(-c2ccccc2)c(O)c1C=NC12CN3CN(CN(C3)C1)C2	3.93%
